A short description of series [1]: Stability assessed as half life at pH 8.0 in presence of calf intestine alkaline phosphatase. It is filed as ADME, tissue-based. Particulars: cattle. In outline:
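Prodrug in 50 mM sodium phosphate pH 7.4 was incubated with calf intestinal alkaline phosphatase (0.000125 units/µL) in 10 mM Tris pH 8.0 at 37 °C for 30 min. Reactions were quenched with NaCl and MeOH/acetonitrile, held on ice for 30 min and centrifuged. Dephosphorylation half-life is in minutes.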

Series [2] can be described thus: Aqueous solubility in water by shake flask method. The class given is physicochemical. In outline: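 Solubility: about 5 mg solid per 1 mL deionized water, unbuffered, in triplicate. Samples were vortexed, sonicated and protected from light, then tumbled at 25 °C for 1 day. They were centrifuged, filtered and diluted, and analyzed by HPLC with UV detection at 215 nm.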

Series [3] can be described thus: Chemical stability assessed as half life at pH 2 by HPLC. The following applies: buffer. It is filed as physicochemical.
Series [4] in a line: Clearance in rat at 5 mg/kg, iv. On the set-up: dose 5 mg/kg, route intravenous. It is filed as ADME, organism-based. Particulars: in vivo.
Series [5] is described as follows: Half life in rat at 5 mg/kg, iv. The class given is ADME, organism-based. Particulars: in vivo. On the set-up: dose 5 mg/kg, route intravenous.
Series [6] is described as follows: Chemical stability assessed as half life at pH 7.4 by HPLC. The class given is physicochemical. Particulars: buffer.
The nature of series [7]: Chemical stability assessed as half life at pH 9 by HPLC. It is filed as physicochemical. The following applies: buffer.
Series [8] can be described thus: Chemical stability assessed as half life at pH 5 by HPLC. The class given is physicochemical. Particulars: buffer.
Series [9] can be described thus: Cmax in Sprague-Dawley rat plasma at 5 mg/kg, po coadministered with RTV. The class given is ADME, organism-based. On the set-up: dose 5 mg/kg, route oral. In a few lines: (§1)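 Male Sprague-Dawley-derived rats (0.25-0.35 kg, n = 3) were given oral gavage doses equivalent to 5 mg/kg parent (5 mg equiv/kg). Prodrugs were given in 5% dextrose in water. Parents were given in ethanol/propylene glycol formulation. For LPV species, a 5 mg/kg RTV gavage dose was given first. Plasma was analyzed by reversed-phase HPLC with an internal standard. Cmax is in µg/mL and AUC in µg·h/mL.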

Series [10] in a line: AUC in Sprague-Dawley rat plasma at 5 mg/kg, po coadministered with RTV. It is filed as ADME, organism-based. On the set-up: dose 5 mg/kg, route oral. In outline: as §1
Series [11] can be described thus: AUC in po dosed Beagle dog at dose molar equivalent to 5 mg/kg RTV coadministered with LPV-OMP dosed as 5% dextrose containing solution. It is filed as ADME, organism-based, Canis lupus familiaris. On the set-up: dose 5 mg/kg, route oral. Particulars: plasma. In outline:
(§2)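 Male and female beagle dogs (8-12 kg, n = 3) were dosed orally at 5 mg equiv/kg of parent. Parents were dissolved in 5% dextrose with 20% ethanol, 30% propylene glycol and 2 equiv methanesulfonic acid. Prodrugs were dissolved in 5% dextrose. Plasma was measured by reversed-phase HPLC with an internal standard. Cmax is in µg/mL and AUC in µg·h/mL.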

A short description of series [12]: AUC in po dosed Beagle dog at dose molar equivalent to 5 mg/kg RTV coadministered with LPV dosed as 5% dextrose containing solution. It is filed as ADME, organism-based, Canis lupus familiaris. On the set-up: dose 5 mg/kg, route oral. Particulars: plasma. In outline: as §2
Series [13] is described as follows: Cmax in po dosed Beagle dog at dose molar equivalent to 5 mg/kg RTV coadministered with LPV dosed as 5% dextrose containing solution. The following applies: in vivo. The class given is ADME, organism-based, Canis lupus familiaris. On the set-up: dose 5 mg/kg, route oral. In outline:
as §2

Series [14] is described as follows: Cmax in po dosed Beagle dog at dose molar equivalent to 5 mg/kg RTV coadministered with LPV-OMP dosed as 5% dextrose containing solution. On the set-up: dose 5 mg/kg, route oral. It is filed as ADME, organism-based, Canis lupus familiaris. Particulars: in vivo. In outline:
as §2

Series [15] relates to Rattus norvegicus. Nature of the series: AUC in Sprague-Dawley rat plasma at 5 mg/kg, po. The class given is ADME, organism-based. On the set-up: dose 5 mg/kg, route oral. The following applies: in vivo. In outline:
as §1

Values after ≈ are worked out from the molar mass of the structure shown.

For `CCCC(O[C@@H](C[C@H](Cc1ccccc1)NC(=O)[C@@H](NC(=O)N(C)Cc1csc(C(C)C)n1)C(C)C)[C@H](Cc1ccccc1)NC(=O)OCc1cncs1)OP(=O)([O-])[O-].[Na+].[Na+]` (stereo not given in full), the half-life in series [1] is 31.7 min.

In turn, `Cc1cccc(C)c1OCC(=O)N[C@@H](Cc1ccccc1)[C@H](C[C@H](Cc1ccccc1)NC(=O)[C@H](C(C)C)N1CCCNC1=O)OCOP(=O)([O-])[O-].[Na+].[Na+]` came in with a solubility (thermodynamic) in series [2] greater than 5000 µg/mL. The half-life was 13.9 min in [1] and 468 min in series [3].

Take `CC(C)c1nc(CN(C)C(=O)N[C@H](C(=O)N[C@@H](Cc2ccccc2)C[C@H](OP(=O)([O-])[O-])[C@H](Cc2ccccc2)NC(=O)OCc2cncs2)C(C)C)cs1.[Na+].[Na+]`: the clearance in series [4] is 43 mL/min/kg. This compound also had a half-life in series [5] of 13.8 min.

`CC(C)c1nc(CN(C)C(=O)N[C@H](C(=O)N[C@@H](Cc2ccccc2)C[C@H](OCOP(=O)([O-])[O-])[C@H](Cc2ccccc2)NC(=O)OCc2cncs2)C(C)C)cs1.[Na+].[Na+]` gave a solubility (thermodynamic) in [2] greater than 5000 µg/mL. In addition, the half-life in series [1] is 7 min; in series [3] it was 516 min.

Take `Cc1cccc(C)c1OCC(=O)N[C@@H](Cc1ccccc1)[C@H](C[C@H](Cc1ccccc1)NC(=O)[C@H](C(C)C)N1CCCNC1=O)OC(C)OP(=O)([O-])[O-].[Na+].[Na+]` (stereo not given in full): the solubility (thermodynamic) in series [2] is greater than 5000 µg/mL. The half-life in series [1] is 20.4 min; in series [6] it was 19 days; in series [7] it was greater than 100 days; in [3], less than 15 min; in series [8], 133 min.

Take `CC(C)c1nc(CN(C)C(=O)N[C@H](C(=O)N[C@@H](Cc2ccccc2)C[C@H](OC(OP(=O)([O-])[O-])C(C)C)[C@H](Cc2ccccc2)NC(=O)OCc2cncs2)C(C)C)cs1.[Na+].[Na+]` (stereo not given in full): the half-life in [1] is greater than 30 min.

`Cc1cccc(C)c1OCC(=O)N[C@@H](Cc1ccccc1)[C@@H](O)C[C@H](Cc1ccccc1)NC(=O)[C@H](C(C)C)N1CCCNC1=O` [LOPINAVIR]: the Cmax in series [9] turned out to be 1550 ng/mL. In series [2], the thermodynamic solubility came out at 7 µg/mL (≈ 11.1 µM). Further, in series [10], the AUC was determined as 9280 ng·h/mL.

With `CC(O[C@@H](C[C@H](Cc1ccccc1)NC(=O)[C@@H](NC(=O)N(C)Cc1csc(C(C)C)n1)C(C)C)[C@H](Cc1ccccc1)NC(=O)OCc1cncs1)OP(=O)([O-])[O-].[Na+].[Na+]` (stereo not given in full), in series [2], the solubility (thermodynamic) was greater than 5000 µg/mL. In addition, the half-life in [1] was 14.8 min; in series [6], 12 days; in [7] it was greater than 100 days; in series [3], less than 15 min; in [8] it was 76 min.

Regarding `CC(C)c1nc(CN(C)C(=O)N[C@H](C(=O)N[C@@H](Cc2ccccc2)C[C@H](O)[C@H](Cc2ccccc2)NC(=O)OCc2cncs2)C(C)C)cs1` [RITONAVIR], the AUC in [11] was 4430 ng·h/mL; in series [12], 2190 ng·h/mL; in series [15], 3530 ng·h/mL. Moreover, the Cmax in series [13] worked out at 1320 ng/mL; in series [14], 2130 ng/mL.

The values above are taken from ChEMBL document CHEMBL1138456 (J Med Chem, 2009).
